Laboratory results reported in ChEMBL document CHEMBL4602675, “The Marine Natural Product Manzamine A Inhibits Cervical Cancer by Targeting the SIX1 Protein” (J Nat Prod, 2020).
Calls of active or inactive are those of the source. The rule behind the calls is not given here.

Experiments:
[1] = tested on: C-33-A; assay: Induction of apoptosis in human C33A cells assessed as necrotic cells at 4 uM after 48 hrs by Annexin V-FITC/PI double staining based flow cytometric analysis (reference value: 1.9%); type: functional
[2] = tested on: SiHa; assay: Inhibition of colony formation in human SiHa cells at 2 to 4 uM afer 1 week by crystal violet staining based assay; type: functional, cell-based
Summary of the method: (§1)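 Cells were grown in DMEM with 10% FBS, seeded at 1 × 10^3 cells/ml in six-well plates, incubated overnight, then exposed to 2 or 4 μM at 37 °C under 5% CO2 for one week. Colonies were fixed with 4% paraformaldehyde, stained with 0.5% crystal violet and photographed.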

[3] = tested on: Ca-Ski; assay: Induction of apoptosis in human CaSki cells assessed as early apoptotic cells at 4 uM after 24 hrs by Annexin V-FITC/PI double staining based flow cytometric analysis (reference value: 12.2%); type: functional
[4] = tested on: Ca-Ski; assay: Inhibition of colony formation in human CaSki cells at 2 to 4 uM afer 1 week by crystal violet staining based assay; type: functional, cell-based; summary of the method: as §1
[5] = target: T1, Homeobox protein SIX1 (Homo sapiens) (UniProt Q15475); assay: Inhibition of SIX1 in human HeLa cells at 2 to 4 uM after 48 hrs by Western blot analysis; type: cell-based
T1 sequence (whole entry): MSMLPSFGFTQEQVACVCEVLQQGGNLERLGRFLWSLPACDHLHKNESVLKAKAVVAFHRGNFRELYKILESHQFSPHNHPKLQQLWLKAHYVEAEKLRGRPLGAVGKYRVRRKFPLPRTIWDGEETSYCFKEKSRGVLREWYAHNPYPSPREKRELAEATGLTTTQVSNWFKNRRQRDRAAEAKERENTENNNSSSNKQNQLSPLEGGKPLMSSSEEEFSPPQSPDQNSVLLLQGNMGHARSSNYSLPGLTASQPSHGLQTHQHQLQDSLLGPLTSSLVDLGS
Summary of the method: (§2)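 Cells were seeded at 1 × 10^6 per 100 mm dish and treated next day with 2 or 4 μM for 48 h. They were trypsinised, PBS-washed and lysed in RIPA with protease inhibitors. Equal protein was run on SDS-PAGE and transferred to PVDF. Primary antibodies were used at 1:500, with BSA 3% for blocking and antibodies for CK2α, Rb and pRb, otherwise 5% milk in TBST. HRP secondary at 1:2000, chemiluminescence detection.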

[6] = target: Protein E6 (Human papillomavirus 16) (UniProt P03126); assay: Inhibition of Human papillomavirus type16 derived E6 in human SiHa cells assessed as increase in p21 protein expression at 2 to 4 uM after 48 hrs by Western blot analysis; type: cell-based; summary of the method: as §2
[7] = tested on: SiHa; assay: Cell cycle arrest in human SiHa cells assessed as accumulation at G2/M phase at 4 uM after 72 hrs by propidium iodide staining based flow cytometric analysis (reference value: 18%); type: functional
Summary of the method: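 Cells in DMEM with 10% FBS, 2 mM L-glutamine, pen-strep, 37 °C, 5% CO2; seeded and left overnight, then treated at 4 μM with DMSO as control. Harvested by trypsin at 24, 48 or 72 h, fixed in chilled 70% ethanol 30 min on ice, RNase A (1 mg/mL) 30 min at room temperature, PI (20 μg/mL). Flow cytometry, ≥10 000 events, G0/G1, S, G2/M fractions; mean ± SEM.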

[8] = tested on: C-33-A; assay: Cell cycle arrest in human C33A cells assessed as accumulation at G0/G1 phase at 4 uM after 72 hrs by propidium iodide staining based flow cytometric analysis (reference value: 60%); type: functional
Summary of the method: (§3)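 Cells in DMEM/10% FBS at 37 °C, 5% CO2 were given 4 μM for 24, 48 or 72 h, with DMSO as control. After trypsinization they were fixed in chilled 70% ethanol on ice for 30 min, treated with RNase A (1 mg/mL) for 30 min at room temperature, and stained with PI (20 μg/mL). At least 10 000 events were read by flow cytometry to give sub-G1, G0/G1, S and G2/M fractions; mean ± SEM.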

[9] = target: T1, Homeobox protein SIX1 (Homo sapiens); assay: Potency index, ratio for inhibition activity of apigenin to test compound for inhibition of SIX1 in human C33A cells after 48 hrs by Western blot analysis; type: cell-based; conditions: C-33-A
Summary of the method: (§4)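 Cells plated at 1 × 10^6 per 100 mm dish and treated next day for 48 h with test compound (2 or 4 μM) or apigenin (10, 20 or 40 μM). RIPA lysates with protease inhibitors; equal protein loaded for SDS-PAGE, then PVDF transfer. Blocked in 5% milk/TBST (3% BSA for CK2α); anti-SIX1 or anti-CK2α 1:500, HRP secondary 1:2000; chemiluminescent detection.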

[10] = tested on: HeLa; assay: Cell cycle arrest in human HeLa cells assessed as accumulation at G0/G1 phase at 4 uM after 48 hrs by propidium iodide staining based flow cytometric analysis (reference value: 69.6%); type: functional; summary of the method: as §3
[11] = tested on: Ca-Ski; assay: Cell cycle arrest in human CaSki cells assessed as accumulation at G0/G1 phase at 4 uM after 24 hrs by propidium iodide staining based flow cytometric analysis (reference value: 56%); type: functional; summary of the method: as §3
[12] = tested on: Ca-Ski; assay: Induction of apoptosis in human CaSki cells assessed as early apoptotic cells at 4 uM after 48 hrs by Annexin V-FITC/PI double staining based flow cytometric analysis (reference value: 4.4%); type: functional
[13] = tested on: C-33-A; assay: Antiproliferative activity against human C33A cells assessed as reduction in cell viability after 48 hrs by CellTiter-Glo assay; type: functional, cell-based
Summary of the method: (§5)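 ATP-based luminescent viability readout. Cells were grown in DMEM with 10% FBS, 2 mM L-glutamine and penicillin-streptomycin at 37 °C, 5% CO2. 2 × 10^4 cells/well were seeded, then exposed the next day to 0–40 μM for 24, 48 or 72 h. % viability = 100 × treated/control. IC50 was fitted from a sigmoid dose-response curve. Run at least three times in quadruplicate; mean ± SEM.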

[14] = target: Casein kinase II subunit alpha (Homo sapiens) (UniProt P68400); assay: Inhibition of CK2alpha in human C33A cells at 2 to 4 uM after 48 hrs by Western blot analysis; type: cell-based; conditions: C-33-A; summary of the method: as §2
[15] = target: T1, Homeobox protein SIX1 (Homo sapiens); assay: Potency index, ratio for inhibition activity of apigenin to test compound for inhibition of SIX1 in human CaSki cells after 48 hrs by Western blot analysis; type: cell-based; conditions: Ca-Ski; summary of the method: as §4
[16] = tested on: SiHa; assay: Antiproliferative activity against human SiHa cells assessed as reduction in cell viability after 48 hrs by CellTiter-Glo assay; type: functional, cell-based; summary of the method: as §5
[17] = tested on: HeLa; assay: Induction of apoptosis in human HeLa cells assessed as viable cells at 4 uM after 24 hrs by Annexin V-FITC/PI double staining based flow cytometric analysis (reference value: 85.2%); type: functional; conditions: read-out: Activity
[18] = tested on: HeLa; assay: Cell cycle arrest in human HeLa cells assessed as accumulation at G0/G1 phase at 4 uM after 24 hrs by propidium iodide staining based flow cytometric analysis (reference value: 69.4%); type: functional; summary of the method: as §3
[19] = tested on: SiHa; assay: Induction of apoptosis in human SiHa cells assessed as early apoptotic cells at 4 uM after 24 hrs by Annexin V-FITC/PI double staining based flow cytometric analysis (reference value: 5.4%); type: functional
[20] = tested on: Ca-Ski; assay: Cell cycle arrest in human CaSki cells assessed as increase in accumulation at G0/G1 phase at 4 uM incubated for 48 hrs by propidium iodide staining based flow cytometric analysis; type: functional; summary of the method: as §3
[21] = tested on: C-33-A; assay: Induction of apoptosis in human C33A cells assessed as early apoptotic cells at 4 uM after 24 hrs by Annexin V-FITC/PI double staining based flow cytometric analysis (reference value: 4.3%); type: functional

Sequence of Protein E6 (Human papillomavirus 16) (P03126 whole entry): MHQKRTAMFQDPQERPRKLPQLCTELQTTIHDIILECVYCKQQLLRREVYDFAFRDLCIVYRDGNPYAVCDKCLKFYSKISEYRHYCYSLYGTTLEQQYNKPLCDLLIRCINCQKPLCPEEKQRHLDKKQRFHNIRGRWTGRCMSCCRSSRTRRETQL
Sequence of Casein kinase II subunit alpha (Homo sapiens) (P68400 whole entry, looked up): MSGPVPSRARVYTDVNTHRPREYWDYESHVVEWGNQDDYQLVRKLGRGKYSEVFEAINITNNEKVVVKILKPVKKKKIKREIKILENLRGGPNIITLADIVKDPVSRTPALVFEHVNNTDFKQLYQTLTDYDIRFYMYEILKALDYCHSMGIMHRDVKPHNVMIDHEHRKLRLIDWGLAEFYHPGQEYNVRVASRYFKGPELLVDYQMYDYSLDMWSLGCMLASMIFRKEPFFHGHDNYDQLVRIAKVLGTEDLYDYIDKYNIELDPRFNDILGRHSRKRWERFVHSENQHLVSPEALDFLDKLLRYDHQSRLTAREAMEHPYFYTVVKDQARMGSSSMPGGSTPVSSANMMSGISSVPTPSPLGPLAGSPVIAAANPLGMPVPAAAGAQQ

In the case of `O[C@]12C=C(c3nccc4c3[nH]c3ccccc34)[C@@H]3CCN(CCCC/C=C\CC1)C[C@@]31C[C@@H]3/C=C\CCCCN3[C@H]12` [MANZAMINE A], the Activity [1] is reported as 11.1%, the inhibition [2] is reported as “Active” and the Activity [3] is reported as 16.9%. For the same molecule, the inhibition [4] was “Active”, the inhibition [5] was “Active” and the inhibition [6] was “Active”. It also gave an Activity [7] of 12.7%, an Activity [8] of 34.2% and a Ratio [9] of 10. The Activity [10] was 63.9%, the Activity [11] was 77.6% and the Activity [12] was 13.4%. The IC50 [13] was 2.1 µM, the inhibition [14] was “Active” and the Ratio [15] was 10. The IC50 [16] was 9.9 µM, the viability at 4 µM [17] was 81.7% and the Activity [18] was 74.7%. For the same molecule, the Activity [19] was 13.7%, the “fold change (FC)” value [20] was 1.5 and the Activity [21] was 17.4%.
